Data taken from ChEMBL document CHEMBL1926519, “B-Ring-modified and/or 5-demethylated nobiletin congeners: inhibitory activity against pro-MMP-9 production” (Bioorg Med Chem, 2011).
Active and inactive are the calls of the source. The calls are words filed in the database; no cut-off is given here.

Tests used:
[1] = Cytotoxicity against human SRA 01/04 cells at 64 uM after 24 hrs by LDH release assay; type: cell-based
Outline: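 SRA01/04 lens epithelial cells seeded at 5,000/well, after 15–18 h washed with serum-free medium and exposed 24 h to test sample, final 64 lmol/L from DMSO stock. LDH in supernatant read at 570 nm. Percent specific release = (S−N)/(P−N)×100, P being 0.2% Tween-20 lysis and N cell- and serum-free medium. Triplicate means.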

[2] = Inhibition of PMA-stimulated pro MMP9 production in human SRA 01/04 cells after 24 hrs by SDS-PAGE based gelatin zymography assay; type: functional, cell-based
Outline: (§1)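 Confluent SRA01/04 cells (DMEM, 20% heat-inactivated FBS, 37 °C, 5% CO2) treated 24 h with test sample at 0.25, 1, 4, 16, 64 µM plus PMA 10 nM or TNF-a 10 ng/mL. Media run on 10% SDS–PAGE with 0.6 mg/mL gelatin, incubated at 37 °C in Tris–HCl pH 7.5/CaCl2/ZnCl2, Coomassie-stained. Pro-MMP-9 bands quantified densitometrically, giving IC50, triplicate means.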

[3] = Inhibition of TNFalpha-stimulated pro MMP9 production in human SRA 01/04 cells after 24 hrs by SDS-PAGE based gelatin zymography assay; type: functional, cell-based; outline: as §1
[4] = Ratio of IC50 for PMA-stimulated pro MMP9 production in human SRA 01/04 cells to IC50 for TNFalpha-stimulated pro MMP9 production in human SRA 01/04 cells; type: functional
Homo sapiens = species on record: Homo sapiens; experiment: Inhibition of PMA-stimulated pro MMP9 production in human SRA 01/04 cells at 64 uM after 24 hrs by SDS-PAGE based gelatin zymography assay; type: functional, cell-based

COc1c(OC)c(OC)c2c(=O)cc(-c3ccc(OCc4ccccc4)cc3)oc2c1OC
Activity [1]: Toxic

COc1cccc(-c2cc(=O)c3c(OC)c(OC)c(OC)c(OC)c3o2)c1
IC50 [2]: 5.5 µM | IC50 [3]: 15.5 µM | Activity [1]: Non-toxic

COc1cc(OC)cc(-c2cc(=O)c3c(OC)c(OC)c(OC)c(OC)c3o2)c1
IC50 [2]: 12 µM | IC50 [3]: 25.8 µM | Activity [1]: Non-toxic

COc1c(OC)c(O)c2c(=O)cc(-c3ccc(O)cc3)oc2c1OC [XANTHOMICROL]
Ratio IC50 [4]: 6 | IC50 [2]: 3.5 µM | IC50 [3]: 22.3 µM | Activity [1]: Non-toxic

COc1c(OC)c(OC)c2c(=O)cc(-c3cccc(O)c3)oc2c1OC
IC50 [2]: 2.5 µM | IC50 [3]: 23.5 µM | Activity [1]: Non-toxic | inhibition (Homo sapiens): inactive

COc1cc(-c2cc(=O)c3c(O)c(OC)c(OC)c(OC)c3o2)ccc1O
Ratio IC50 [4]: 15 | IC50 [2]: 0.7 µM | IC50 [3]: 10.6 µM | Activity [1]: Non-toxic

COc1c(OC)c(OC)c2c(=O)cc(-c3cc(O)cc(O)c3)oc2c1OC
IC50 [2]: 8.1 µM | IC50 [3]: 24 µM | Activity [1]: Non-toxic

COc1c(OC)c(OC)c2c(=O)cc(-c3ccc(O)cc3)oc2c1OC
IC50 [2]: 2.6 µM | IC50 [3]: 14.3 µM | Activity [1]: Non-toxic

COc1c(OC)c(OC)c2c(=O)cc(-c3ccccc3O)oc2c1OC
Ratio IC50 [4]: 170 | IC50 [2]: 0.4 µM | IC50 [3]: 68 µM | Activity [1]: Non-toxic

COc1ccc(-c2cc(=O)c3c(OC)c(OC)c(OC)c(OC)c3o2)cc1 [TANGERETIN]
IC50 [2]: 6.8 µM | IC50 [3]: 33.2 µM | Activity [1]: Non-toxic

COc1ccc(-c2cc(=O)c3c(O)c(OC)c(OC)c(OC)c3o2)cc1OC [5-DEMETHYLNOBILETIN]
Ratio IC50 [4]: 14 | IC50 [2]: 3 µM | IC50 [3]: 42.4 µM | Activity [1]: Non-toxic | inhibition (Homo sapiens): inactive

COc1ccc(-c2cc(=O)c3c(O)c(OC)c(OC)c(OC)c3o2)cc1O
IC50 [2]: 1.5 µM | IC50 [3]: 29.6 µM | Activity [1]: Non-toxic | inhibition (Homo sapiens): inactive

COc1ccccc1-c1cc(=O)c2c(OC)c(OC)c(OC)c(OC)c2o1
IC50 [2]: 13.7 µM | IC50 [3]: 24 µM | Activity [1]: Non-toxic

COc1c(OC)c(OC)c2c(=O)cc(-c3cccc(OCc4ccccc4)c3)oc2c1OC
Activity [1]: Toxic
